The source of these data is ChEMBL document CHEMBL2010799, “Hypoglycemic diterpenoids from Tinospora crispa” (2012).

Activity calls are given as the source filed them. No cut-off for these calls is given here.

Assay [1] in a line: Blockade of ATP-sensitive K+ channels.
Assay [2] concerns Mus musculus. Description: Antidiabetic activity in STZ-induced ICR mouse T1DM model assessed as reduction in plasma glucose level at 5 mg/kg, ip after 60 mins. It counts as functional, organism-based. Set-up: dose 5 mg/kg. The procedure, abridged:
(§1)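 ICR mice (normal, STZ-induced T1DM, or diet-induced T2DM) received a single ip injection in 2% DMSO/normal saline vehicle. Orbital plexus blood was drawn under pentobarbital anesthesia before and 60 min after injection. Plasma glucose was read with a glucose kit and analyzer and expressed as percent decrease, (Gi − Gt)/Gi × 100%. Seven animals per group, mean ± SEM.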

In assay [3] the test system is Mus musculus. Description: Antidiabetic activity in normal ICR mouse assessed as reduction in plasma glucose level at 5 mg/kg, ip after 60 mins. It counts as functional, organism-based. Also on record: dose 5 mg/kg. The procedure, abridged: as §1
The next assay concerns MIN6. In words: Induction of insulin secretion in mouse MIN6 cells. It counts as functional, cell-based.
Assay [4] deals with Mus musculus. In words: Antidiabetic activity in STZ-induced ICR mouse T1DM model assessed as reduction in plasma glucose level at 5 mg/kg, ip after 60 mins relative to metformin at 200 mg/kg, ip. It counts as functional.
For assay [5], the system named is Mus musculus. In words: Antidiabetic activity in normal ICR mouse assessed as reduction in plasma glucose level at 5 mg/kg, ip after 60 mins relative to metformin at 200 mg/kg, ip. Type of assay: functional.
The test system of assay [6] is Mus musculus. In words: Antidiabetic activity in diet-induced ICR mouse T2DM model assessed as reduction in plasma glucose level after 60 to 150 mins post glucose challenge by ip glucose tolerance test. Type of assay: functional, organism-based.
The subject of assay [7] is Mus musculus. In words: Antidiabetic activity in STZ-induced ICR mouse T1DM model assessed as increase in plasma insulin level at 0.5 mg/kg, ip after 60 mins by ELISA (reference value: 16.2 +/- 0.7 pmol/L). To be noted: route intraperitoneal. It counts as functional.
Assay [8] has as its system Mus musculus. Description: Antidiabetic activity in ip dosed normal ICR mouse assessed as reduction in plasma glucose level after 60 mins. Type of assay: functional, organism-based. The procedure, abridged:
as §1

Assay [9] relates to Mus musculus. Description: Antidiabetic activity in normal ICR mouse assessed as reduction in plasma glucose level after 60 to 150 mins post glucose challenge by ip glucose tolerance test. Type of assay: functional, organism-based.
The test system of assay [10] is Mus musculus. In words: Antidiabetic activity in ip dosed STZ-induced ICR mouse T1DM model assessed as reduction in plasma glucose level after 60 mins. Type of assay: functional, organism-based. The method, boiled down:
as §1

The test system of assay [11] is Mus musculus. In words: Antidiabetic activity in diet-induced ICR mouse T2DM model assessed as increase in plasma insulin level at 1 mg/kg, ip after 60 mins by ELISA (reference value: 111.6 +/- 2.7 pmol/L). It counts as functional. To be noted: route intraperitoneal. A general note: In an ELISA, binding on a coated surface is turned into a signal by an enzyme label.

For assay [12], the system named is Mus musculus. Description: Antidiabetic activity in normal ICR mouse assessed as increase in plasma insulin level at 3 mg/kg, ip after 60 mins by ELISA (reference value: 52 +/- 3.7 pmol/L). It counts as functional. Conditions: route intraperitoneal.
In assay [13] the test system is Mus musculus. In words: Antidiabetic activity in normal ICR mouse assessed as increase in plasma insulin level at 5 mg/kg, ip after 60 mins by ELISA (reference value: 57.6 +/- 2.4 pmol/L). It counts as functional. To be noted: route intraperitoneal.
The subject of assay [14] is Mus musculus. Description: Antidiabetic activity in diet-induced ICR mouse T2DM model assessed as increase in plasma insulin level at 0.5 mg/kg, ip after 60 mins by ELISA (reference value: 120.8 +/- 4.3 pmol/L). Type of assay: functional. Conditions: route intraperitoneal.
Assay [15] deals with Mus musculus. In words: Antidiabetic activity in diet-induced ICR mouse T2DM model assessed as increase in plasma insulin level at 3 mg/kg, ip after 60 mins by ELISA (reference value: 112.1 +/- 3.2 pmol/L). It counts as functional. To be noted: route intraperitoneal.
For assay [16], the system named is Mus musculus. Description: Antidiabetic activity in STZ-induced ICR mouse T1DM model assessed as increase in plasma insulin level at 0.1 mg/kg, ip after 60 mins by ELISA (reference value: 15.2 +/- 0.8 pmol/L). It counts as functional. Conditions: route intraperitoneal.
Assay [17] concerns Mus musculus. Description: Antidiabetic activity in diet-induced ICR mouse T2DM model assessed as increase in plasma insulin level at 0.1 mg/kg, ip after 60 mins by ELISA (reference value: 111.8 +/- 5.2 pmol/L). It counts as functional. To be noted: route intraperitoneal.
The test system of assay [18] is Mus musculus. In words: Antidiabetic activity in normal ICR mouse assessed as reduction in plasma glucose level after 30 mins post glucose challenge by ip glucose tolerance test (reference value: 346 +/- 15 mg/dL). Type of assay: functional.
Assay [19] concerns Mus musculus. In words: Antidiabetic activity in STZ-induced ICR mouse T1DM model assessed as increase in plasma insulin level at 3 mg/kg, ip after 60 mins by ELISA (reference value: 13.8 +/- 1.6 pmol/L). Conditions: route intraperitoneal. It counts as functional.
Assay [20] has as its system Mus musculus. In words: Antidiabetic activity in STZ-induced ICR mouse T1DM model assessed as increase in plasma insulin level at 1 mg/kg, ip after 60 mins by ELISA (reference value: 15.7 +/- 1.0 pmol/L). It counts as functional. To be noted: route intraperitoneal.
The test system of assay [21] is Mus musculus. Description: Antidiabetic activity in normal ICR mouse assessed as increase in plasma insulin level at 1 mg/kg, ip after 60 mins by ELISA (reference value: 60.3 +/- 3.7 pmol/L). To be noted: route intraperitoneal. It counts as functional.
The subject of assay [22] is Mus musculus. In words: Antidiabetic activity in ip dosed diet-induced ICR mouse T2DM model assessed as reduction in plasma glucose level after 60 mins. Type of assay: functional, organism-based. The method, boiled down: as §1
In assay [23] the test system is Mus musculus. In words: Antidiabetic activity in STZ-induced ICR mouse T1DM model assessed as decrease in phosphoenolpyruvate carboxykinase level in liver at 5 mg/kg administered bid for 7 days by Western blotting analysis. It counts as functional, organism-based. Also on record: dose 5 mg/kg. The method, boiled down: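 Male ICR mice with STZ-induced T1DM (fasting glucose >350 mg/dL, used 4 weeks after STZ) were dosed ip at 5.0 mg/kg twice daily for 7 days. Liver homogenates (60 µg) were run on 8% SDS-PAGE and Western blotted with PEPCK antibody (1:1000), with ECL detection. PEPCK (70 kDa) and β-actin (43 kDa) were quantified by densitometry; n = 3.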
A general note: Immunoblotting shows a protein as a band on a membrane.

Assay [24] concerns Mus musculus. Description: Antidiabetic activity in normal ICR mouse assessed as increase in plasma insulin level at 0.1 mg/kg, ip after 60 mins by ELISA (reference value: 54 +/- 3.4 pmol/L). To be noted: route intraperitoneal. Type of assay: functional.
The subject of assay [25] is Mus musculus. In words: Antidiabetic activity in STZ-induced ICR mouse T1DM model assessed as increase in plasma insulin level at 5 mg/kg, ip after 60 mins by ELISA (reference value: 14.7 +/- 0.4 pmol/L). It counts as functional. Conditions: route intraperitoneal.
For assay [26], the system named is Mus musculus. Description: Antidiabetic activity in diet-induced ICR mouse T2DM model assessed as increase in plasma insulin level at 5 mg/kg, ip after 60 mins by ELISA (reference value: 112.1 +/- 6.3 pmol/L). It counts as functional. Conditions: route intraperitoneal.
For assay [27], the system named is Mus musculus. Description: Antidiabetic activity in diet-induced ICR mouse T2DM model assessed as reduction in plasma glucose level after 30 mins post glucose challenge by ip glucose tolerance test (reference value: 406 +/- 9 mg/dL). It counts as functional.
Assay [28] deals with Mus musculus. Description: Antidiabetic activity in normal ICR mouse assessed as increase in plasma insulin level at 0.5 mg/kg, ip after 60 mins by ELISA (reference value: 53.1 +/- 3.3 pmol/L). It counts as functional. To be noted: route intraperitoneal.
The test system of assay [29] is Mus musculus. Description: Antidiabetic activity in diet-induced ICR mouse T2DM model assessed as increase in plasma insulin level at 5 mg/kg, ip after 60 mins by ELISA (reference value: 123.5 +/- 10.2 pmol/L). To be noted: route intraperitoneal. It counts as functional.
The subject of assay [30] is Mus musculus. Description: Antidiabetic activity in normal ICR mouse assessed as increase in plasma insulin level at 5 mg/kg, ip after 60 mins by ELISA (reference value: 52.5 +/- 4.6 pmol/L). Type of assay: functional. To be noted: route intraperitoneal.
Assay [31] deals with Mus musculus. In words: Antidiabetic activity in diet-induced ICR mouse T2DM model assessed as reduction in plasma glucose level at 5 mg/kg, ip after 60 mins (reference value: 170 +/- 2.8 mg/dL). Type of assay: functional. To be noted: route intraperitoneal. The procedure, abridged: as §1
The test system of assay [32] is Mus musculus. Description: Antidiabetic activity in normal ICR mouse assessed as reduction in plasma glucose level at 5 mg/kg, ip after 60 mins (reference value: 102 +/- 3.7 mg/dL). Type of assay: functional. To be noted: route intraperitoneal. The procedure, abridged: as §1
Assay [33] relates to Mus musculus. In words: Antidiabetic activity in normal ICR mouse assessed as reduction in plasma glucose level at 200 mg/kg, ip after 60 mins. Type of assay: functional, organism-based. Set-up: dose 200 mg/kg. The procedure, abridged:
as §1

The test system of assay [34] is Mus musculus. In words: Antidiabetic activity in STZ-induced ICR mouse T1DM model assessed as reduction in plasma glucose level at 200 mg/kg, ip after 60 mins. Type of assay: functional, organism-based. Also on record: dose 200 mg/kg. The procedure, abridged: as §1
The subject of assay [35] is Mus musculus. In words: Antidiabetic activity in STZ-induced ICR mouse T1DM model assessed as increase in plasma insulin level at 200 mg/kg, ip after 60 mins by ELISA (reference value: 13.5 +/- 1.1 pmol/L). It counts as functional. Conditions: route intraperitoneal.

On to `COC(=O)C1=C[C@H](O)C[C@H]2[C@]3(C)C[C@@H](c4ccoc4)OC(=O)[C@H]3C[C@H](O[C@@H]3O[C@H](CO)[C@@H](O)[C@H](O)[C@H]3O)[C@@]12C`, for which the result (in [1]; in the assay on Mus musculus [2]; in the assay on Mus musculus [3]; in the assay with MIN6) was inactive.

`C[C@@]12C[C@@H](c3ccoc3)OC(=O)[C@@H]1C[C@@H]1OC(=O)[C@@]3(O)[C@@H](O[C@@H]4O[C@H](CO)[C@@H](O)[C@H](O)[C@H]4O)CC[C@@H]2[C@@]13C` [BORAPETOSIDE A]: the result (in assay [1]; in the assay with MIN6) was inactive. Further, the result in the assay on Mus musculus [2] and with Mus musculus [3] was Active. Moreover, the “fold change (FC)” value with Mus musculus [4] and in the assay on Mus musculus [5] was 2 in each case.

Consider `COC(=O)C1=CCC[C@H]2[C@]3(C)C[C@@H](c4ccoc4)OC(=O)[C@@H]3C[C@@H](O[C@@H]3O[C@H](CO)[C@@H](O)[C@H](O)[C@H]3O)[C@@]12C` [BORAPETOSIDE C], for which the result (in assay [1]; in the assay with MIN6) was inactive. For the same compound, the result with Mus musculus [6], in the assay on Mus musculus [9], in the assay with Mus musculus [23], in the assay on Mus musculus [2] and in the assay on Mus musculus [3] was Active. Besides, the Activity with Mus musculus [7] is 15.7 pmol/L; in the assay on Mus musculus [8], “Dose-dependent effect”; with Mus musculus [10] it was “Dose-dependent effect”; in the assay with Mus musculus [11] it was 173 pmol/L; with Mus musculus [12] it was 142.6 pmol/L; in the assay on Mus musculus [13], 149.6 pmol/L. In addition, the Activity in the assay with Mus musculus [14] is 170.8 pmol/L; in the assay on Mus musculus [15], 253.9 pmol/L; in the assay on Mus musculus [16], 16.3 pmol/L; in the assay with Mus musculus [17], 111.3 pmol/L; in the assay with Mus musculus [18], 293 mg/dL; with Mus musculus [19], 14.8 pmol/L. For the same compound, the Activity is 15.9 pmol/L in the assay on Mus musculus [20]; 63 pmol/L in the assay on Mus musculus [21]; “Dose-dependent effect” in the assay on Mus musculus [22]; 71.5 pmol/L in the assay with Mus musculus [24]; 14.3 pmol/L with Mus musculus [25]; 257.6 pmol/L in the assay with Mus musculus [26]. For the same compound, the Activity in the assay on Mus musculus [27] was found to be 343 mg/dL; in the assay with Mus musculus [28] it was 70.7 pmol/L.

Regarding `COc1ccc(Cl)cc1C(=O)NCCc1ccc(S(=O)(=O)NC(=O)NC2CCCCC2)cc1` [GLYBURIDE], the Activity was 208.8 pmol/L in the assay on Mus musculus [29], 145.8 pmol/L with Mus musculus [30], 108 mg/dL in the assay with Mus musculus [31] and 84 mg/dL with Mus musculus [32].

As for `CN(C)C(=N)NC(=N)N` [METFORMIN], the outcome in the assay with Mus musculus [33] and with Mus musculus [34] was Active. Besides, the Activity in the assay with Mus musculus [35] was 15.1 pmol/L.
